High-throughput results: PubChem, several laboratories
The entries come from a sample that favours hits as a whole.
hiPSC survival = hiPSC single-cell survival enhancement. ATPlite luminescence; 100% = ROCK inhibitor wells, 0% = DMSO. survival enhancement, % at 20 µM. 0.044% of 360,000 active; in the data active = survival enhancement above about 18%;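 note: cells exposed to compounds for 16 hours before the ATP read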
CHOP UPR activ = activators of apoptotic arm of unfolded protein response (CHOP); CHO-CHOP luciferase reporter, UPR activation, luminescence; percent of tunicamycin response over DMSO baseline; activation, % at 10 µM; 0.34% of 330,000 active; AID 449763;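 active = at 10 µM dose, activation of 40% or more, normalized to positive control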
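Assay system: CHO cells with stable CHOP pathway luciferase reporter; Buffer or medium: F12 plus 10% serum; Times: 16-18 h cell attachment, then 6 h compound exposure, 37 °C; Signal: luciferase luminescence; Read-out basis: percent activation relative to tunicamycin control; Control set: tunicamycin high control, DMSO low control.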
Cardio protect = modulators protecting cardiomyocytes from myocardial damage; H9c2 cardiomyocytes, H2O2 injury protection, ATPLite, 2 h; protection from H2O2 cell death, % at 20 µM; 0.63% of 360,000 active; AID 588492;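 active = compounds giving at least 50% protection of heart cells from peroxide-induced death in the single-dose screen, raw or plate-pattern-corrected value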
CHOP inhibitor = CHOP inhibition in unfolded protein response. CHO-K1 CHOP-promoter luciferase, tunicamycin-induced, 15-18 h. inhibition, % at 10 µM. 3.8% of 220,000 active;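 active = compounds that reduced the stress-induced luciferase reporter signal by more than about 70% of percent inhibition, limit read from the data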
XBP1 UPR activ = activators of adaptive arm of unfolded protein response (XBP1). CHO-XBP1 luciferase reporter, IRE1-XBP1 UPR activation, luminescence; percent of tunicamycin response, DMSO as zero. activation, % at 20 µM. 0.33% of 330,000 active;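 active = versus positive control, 20 µM dose yields 30% or more activation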
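Material: CHO-XBP1 cells stably carrying IRE1-XBP1-driven luciferase reporter / Amount: 1000 cells per well / Compound: 20 µM, 1% DMSO / Times: 6 h treatment, 37 °C / Detection: luciferase luminescence / Measure: % activation of reporter signal versus tunicamycin and DMSO controls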
Of the large screens only hits and unclear results are named; the others gave an inactive call.

CCOC(=O)c1cc(C(=O)NN)c(C)nc1C	none
CC1=NN(c2ccccc2)C(=O)/C1=C/c1c(C)[nH]n(-c2ccc(C)cc2)c1=O	none (no result: hiPSC survival, Cardio protect, CHOP inhibitor)
N=C1CCCC1C(=S)SCCC(N)=O (stereo not given)	none (no result: CHOP UPR activ, CHOP inhibitor, XBP1 UPR activ)
Cc1csc(NC(=O)C2CCCN(S(=O)(=O)c3ccc(Br)s3)C2)n1 (stereo not given)	CHOP inhibitor 70.1
COCCn1c(=NC(=O)c2ccc(S(=O)(=O)N3CCc4ccccc4C3)cc2)sc2cc(S(N)(=O)=O)ccc21	none
CCOC(=O)CN(C(=O)CSc1nnc2c(n1)[nH]c1c(C)cc(C)cc12)c1ccccc1	CHOP inhibitor 82 (no result: hiPSC survival, CHOP UPR activ, Cardio protect, XBP1 UPR activ)
O=C(N/N=C\c1ccc(-c2ccc([N+](=O)[O-])cc2)o1)C1COc2ccccc2O1 (stereo not given)	CHOP inhibitor 81.2
CCOC(=O)c1sc(Nc2nc3c(OC)cccc3s2)nc1C	CHOP inhibitor 72.6
CCOC(=O)C1=CNS(=O)(=O)NC1c1ccccc1 (stereo not given)	none (no result: CHOP inhibitor)
CC1CC(C)(C)CC2(C1)NC(=O)N(CC(=O)OCC(=O)Nc1cc(S(=O)(=O)N3CCCCC3)ccc1Cl)C2=O (stereo not given)	none (no result: CHOP UPR activ, CHOP inhibitor, XBP1 UPR activ)
CCC(=O)N1CCN=C1SCc1cccc(C(F)(F)F)c1	none (no result: CHOP inhibitor)
Cc1ccc(C(=O)Nc2cccc(C(=O)N3CCOCC3)c2)cc1Cl	none (no result: CHOP inhibitor)
COc1ccc(-c2cc(-c3nnc(COC(=O)C4CC4C)o3)c3ccccc3n2)cc1OC (stereo not given)	Cardio protect 85.1
CN(C)S(=O)(=O)c1ccc(N2CCCC2)c(C(=O)Nc2nc3c(ccc4ccccc43)s2)c1	none
CSc1ncnc2c1ncn2CCCN1CCN(c2ccccn2)CC1	none (no result: CHOP UPR activ, CHOP inhibitor, XBP1 UPR activ)
COc1ccc(NC(=O)C2(C)Cc3c(-c4ccc5c(c4)OCO5)ccnc3O2)cn1 (stereo not given)	none (no result: CHOP UPR activ, CHOP inhibitor, XBP1 UPR activ)
CC1(C)SC(C)(C)N(C=O)C1C(=O)O (stereo not given)	none (no result: CHOP UPR activ, CHOP inhibitor, XBP1 UPR activ)
CCCCCCCCN1C(=O)[C@H](CC(=O)N2CCCCC2)C[C@@]2(C(=O)OC)CCCCC=C12	none (no result: CHOP UPR activ, Cardio protect, CHOP inhibitor, XBP1 UPR activ)
COc1ccc(/C=C/C(=O)O)cc1	none (no result: CHOP inhibitor)
Cc1ccc(C(=O)CC(=O)COc2ccc(Cl)cc2)cc1	Cardio protect 72.1, CHOP inhibitor 92.5
COc1ccc(/C=N/Nc2nnc(Cc3ccc(OC)c(OC)c3)c(=O)[nH]2)cc1OC	none
COc1ccc(-c2nc3ccc(Br)cn3c2Cc2ccsc2)cc1OC	none (no result: CHOP UPR activ, CHOP inhibitor, XBP1 UPR activ)
COc1ccc(-c2nc3c(c(=O)[nH]c(=O)n3Cc3ccccc3)n2Cc2ccccc2)cc1	CHOP inhibitor 75.7
OC(COC(c1ccc(Cl)cc1)c1ccc(Cl)cc1)CN1CCc2ccccc2C1 (stereo not given)	CHOP inhibitor 90
NNC(=O)Cn1c(-c2nonc2N)nc2ccccc21	none
CCCCCn1c(Sc2nc3ccccc3s2)nc2c1c(=O)[nH]c(=O)n2C	CHOP inhibitor 75.7
CN(C(=O)CCc1nc2ccccc2c(=O)[nH]1)C1CCS(=O)(=O)C1 (stereo not given)	Cardio protect 75.8 (no result: CHOP inhibitor)
Clc1ccc(Cc2noc(-c3cccs3)n2)cc1	CHOP inhibitor 87
Cc1ccc(-c2nnc(COC(=O)c3cccs3)o2)cc1	none (no result: CHOP inhibitor)
CC1(C)NC(=O)N(CC(=O)OCC(=O)Nc2cc(S(=O)(=O)N3CCCCC3)ccc2Cl)C1=O	CHOP inhibitor 78.9
COc1ccccc1N1CCN(C(c2cc3cc(C)ccc3[nH]c2=O)c2nnnn2C2CCCC2)CC1 (stereo not given)	CHOP inhibitor 91
COc1ccc(Cn2c(CCC(=O)Nc3ccccc3)nc3cccnc32)cc1	none
O=C(CN(CCc1ccccc1)S(=O)(=O)c1ccc(Cl)cc1)N/N=C/c1ccc2c(c1)OCO2	CHOP inhibitor 76.8
CCCCCn1c(N2CCN(c3cccc(Cl)c3)CC2)nc2c1c(=O)[nH]c(=O)n2C	CHOP inhibitor 86.6
COCCCN(C(=O)CCOc1ccccc1C)c1c(N)n(Cc2ccccc2)c(=O)[nH]c1=O	none (no result: CHOP inhibitor)
COc1cc(NC(=O)N2CCc3nc(Nc4cc(Cl)cc(Cl)c4)ncc3C2)cc(OC)c1OC	none (no result: CHOP UPR activ, CHOP inhibitor, XBP1 UPR activ)
CCCS(=O)(=O)Nc1cccc(-c2nc3cccnc3s2)c1	none
CC(=O)N1c2ccc(Cl)cc2C2C=CCC2C1c1cccc2ccccc12 (stereo not given)	CHOP inhibitor 85 (no result: CHOP UPR activ, XBP1 UPR activ)
CCCCn1c(SCc2ccc(Cl)cc2)nc2c1c(=O)[nH]c(=O)n2C	CHOP inhibitor 82.0
